Laboratory results taken from PubChem BioAssay.
This is one part of the list. The source made the active and inactive calls.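 Rule for the calls, unless noted: active = inhibition reaching about 45% at 4 µM in either replicate (limit read from the data); inactive = the rest.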

system: not listed separately; experiment: lowers stimulated NF-kB luciferase signal in Jurkat – cell-based, luminescence, single concentration, T-cell NF-kB inhibitor project, confirmation (AID 435020); settings: PMA/ionomycin-induced, 16 h, at 4 µM, hits give high values;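 note: plate controls were PMA/ionomycin stimulated DMSO wells for no effect and unstimulated DMSO wells for full effect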

SMILES | inhibition
c1ccc2[nH]c(-c3nc4ccccc4[nH]3)nc2c1 | -90% (inactive)
COc1ccc(C2=Nn3c(nnc3-c3ccccc3OC)SC2)cc1OC1CCCC1 | 58% (active)
Clc1cccc(Cl)c1OCCOCCNCc1ccccc1 | 86.6% (active)
COC(=O)Cc1[nH]n(-c2nc3ccccc3s2)c(=O)c1C(C)=Nc1ccc(OC)cc1 | 79.2% (active)
C=C(C)C(=O)O[C@H]1C/C(C)=C\C(=O)/C=C(\C)[C@H](O)[C@@H]2OC(=O)C(=C)[C@@H]21 | 34.6% (inactive)
N/C(=N\OC(=O)N1c2ccccc2Sc2ccccc21)c1ccc(Br)cc1 | 6.45% (inactive)
CCCOc1ccc(C(=O)NCCc2ccccc2)cc1 | -82% (inactive)
NC(N)=N/N=C/c1ccc(OCc2ccc(Cl)cc2Cl)cc1 | -12.9% (inactive)
COc1ccc(Nc2ncnc3ccc(Br)cc23)c(OC)c1 | 88.2% (active)
COc1ccc2cc1Oc1ccc(cc1)C[C@H]1c3cc(c(OC)cc3CCN1C)Oc1c(O)c(OC)cc3c1[C@H](C2)N(C)CC3 | 16.9% (inactive)
CC1(C)CC(N2CCN(C(c3ccccc3)c3ccccc3)CC2)=CC(=[N+]2CCCCC2)C1 | 69.6% (active)
CC[n+]1cc(C)ccc1/C=C/c1ccc(N(C)C)cc1 | 46% (inactive)
O=C(Nc1ccc2sc3ccccc3c(=O)c2c1)c1ccccc1Cl | -104% (inactive)
CCN1/C(=C\c2ccc3ccccc3[n+]2CC)Sc2cc(C)ccc21 | 67.4% (active)
CCOc1[nH]n(-c2ccc(Cl)cc2)c(=O)c1C=Nc1ccc(O)cc1 | 6% (inactive)
OCCCNc1nccc(-c2cc(Nc3cccc(Cl)c3)ncn2)n1 | 97% (active)
Cn1ccc(=Nc2ccc(NC(=O)c3ccc(N=c4ccn(C)c5ccc([N+](=O)[O-])cc45)cc3)cc2)cc1 | -15.3% (inactive)
O=c1oc2ccccc2cc1-c1cn(-c2ccccc2)c(=S)[nH]1 | 80.8% (active)
NC(=O)c1c(NC(=O)c2ccccc2)sc2c1CCCC2 | -110% (inactive)
O=C(Nc1nc2ccccc2s1)c1ccc2c(c1)OCO2 | -106% (inactive)
Cc1cc(C(=O)OCC(=O)NCc2ccco2)c(C)n1-c1ccccc1 | 6.4% (inactive)
O=C(Nc1ccc2c(c1)CCC2)c1ccc(Br)s1 | -177% (inactive)
CC(C)(C)c1ccc(Oc2ccc(N)cc2)cc1 | 11.6% (inactive)
COc1ccccc1-n1nnnc1S(=O)(=O)Cc1ccc(Cl)cc1 | 26.5% (inactive)
CCc1ccc2oc(-c3ccc(N)cc3)nc2c1 | -126% (inactive)
COc1cccc(/C=N/NC(=O)c2[nH]nc3c2CCc2ccccc2-3)c1O | 39.9% (inactive)
Cc1cccc(/C(N)=N/OC(=O)c2ccccc2Cl)c1 | -97.8% (inactive)

system: not listed separately; experiment: PERK-eIF2a-CHOP pathway stimulators, retested – cell-based, CHO-CHOP luciferase reporter, single concentration, confirmation (AID 463112; in the data active = activation above about 33%;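 note: 0% = DMSO wells and 100% = tunicamycin 10 µg/mL wells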); settings: CHO-CHOP cells, CHOP-luciferase reporter luminescence; at 10 µM; hits give high values; percent of tunicamycin response, DMSO as zero
How it was run: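 Assay system: CHO-CHOP luciferase reporter cell line | Compound: Single dose of 10 µM compound, 0.5% DMSO final | Timing: 6 h compound treatment, 37 °C | Technique: Steady-Glo luciferase luminescence | Benchmarks: High control tunicamycin 10 µg/mL, low control DMSO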

SMILES | activation
Cc1cc(C(=O)CCl)c(C)n1CC1COc2ccccc2O1 (stereo unspecified) | 60.3% (active)
CCOc1ccc(N2C(=O)CC(N(O)c3ccccc3)C2=O)cc1 (stereo unspecified) | 186% (active)
COCCNc1nc(-n2nc(C)cc2C)nc2sc3c(c12)CCCC3 | 8.5% (inactive)
CCOC(=O)c1sc(NC(=O)CCN2CCOCC2)c(C(=O)OCC)c1C | -1.25% (inactive)
O=C(CN1CCN(S(=O)(=O)c2cc(Cl)ccc2Cl)CC1)c1ccc(O)c(O)c1 | 21.2% (inactive)
Cc1cccc(C)c1NC(=O)C(Cl)C(=O)c1ccccc1 (stereo unspecified) | 85.6% (active)
COC(=O)c1ccc(C(=O)Nc2cc(Cl)ccc2Cl)cc1NC(=O)c1ccccc1C | 10.6% (inactive)
COc1cc(/C=C2/C(=O)ON=C2C)ccc1OCc1ccccc1F | 3.58% (inactive)
C=CS(=O)c1sc(Cl)c(N2CCOCC2)c1[N+](=O)[O-] (stereo unspecified) | -10.6% (inactive)
Nc1ccccc1SC(C[N+](=O)[O-])c1ccccc1 (stereo unspecified) | -9.65% (inactive)
Cc1ccc(-c2nnc(-c3ccc(NC(=O)c4cccs4)cc3)o2)cc1 | 134% (active)
CCc1nn(-c2cc(Oc3cccc4ccccc34)nc(-c3ccccc3)n2)c(N)c1C#N | 40.1% (active)
Cc1ccc(Oc2nc(-c3ccccn3)nc3ccccc23)cc1 | 1.5% (inactive)

molecular target: Sentrin-specific protease 8 (Homo sapiens) (UniProt Q96LD8); experiment: human SENP8 peptidase blockers, hit retest – biochemical, luminescence, single concentration, confirmation (AID 488912;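 active = mean inhibition across replicates above about 50%, limit read from the data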); settings: Recombinant SENP8, Z-RLRGG-aminoluciferin luminescence, 60 min; at 12.5 µM; hits give high values
Sequence (Q96LD8 whole entry, looked up): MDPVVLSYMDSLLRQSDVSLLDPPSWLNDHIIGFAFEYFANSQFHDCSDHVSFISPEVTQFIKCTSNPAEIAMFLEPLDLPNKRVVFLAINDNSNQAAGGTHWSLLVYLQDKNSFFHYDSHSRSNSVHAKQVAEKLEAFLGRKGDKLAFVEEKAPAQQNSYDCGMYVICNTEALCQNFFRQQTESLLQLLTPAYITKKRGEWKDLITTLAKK

SMILES | inhibition
c1ccc2[nH]c(-c3nc4ccccc4[nH]3)nc2c1 | -14.2% (inactive)
CCCOc1ccc(C(=O)NCCc2ccccc2)cc1 | 13.2% (inactive)
O=C(Nc1ccc2sc3ccccc3c(=O)c2c1)c1ccccc1Cl | 6.3% (inactive)
O=c1oc2ccccc2cc1-c1cn(-c2ccccc2)c(=S)[nH]1 | 39.3% (inactive)
O=C(Nc1nc2ccccc2s1)c1ccc2c(c1)OCO2 | 66% (active)
O=C(Nc1ccc2c(c1)CCC2)c1ccc(Br)s1 | 44.7% (inactive)
CCc1ccc2oc(-c3ccc(N)cc3)nc2c1 | 94.5% (active)
Cc1cccc(/C(N)=N/OC(=O)c2ccccc2Cl)c1 | 97.7% (active)

molecular target: Sentrin-specific protease 6 (Homo sapiens) (UniProt Q9GZR1); experiment: inhibition of human SENP6 catalytic domain – biochemical, luminescence, single concentration, confirmation (AID 488915;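 active = mean inhibition above about 50% in the one-dose retest, limit read from the data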); settings: recombinant SENP6, Z-RLRGG-aminoluciferin luminescence; at 12.5 µM; hits give high values
Sequence (Q9GZR1 628-1112 limits assumed): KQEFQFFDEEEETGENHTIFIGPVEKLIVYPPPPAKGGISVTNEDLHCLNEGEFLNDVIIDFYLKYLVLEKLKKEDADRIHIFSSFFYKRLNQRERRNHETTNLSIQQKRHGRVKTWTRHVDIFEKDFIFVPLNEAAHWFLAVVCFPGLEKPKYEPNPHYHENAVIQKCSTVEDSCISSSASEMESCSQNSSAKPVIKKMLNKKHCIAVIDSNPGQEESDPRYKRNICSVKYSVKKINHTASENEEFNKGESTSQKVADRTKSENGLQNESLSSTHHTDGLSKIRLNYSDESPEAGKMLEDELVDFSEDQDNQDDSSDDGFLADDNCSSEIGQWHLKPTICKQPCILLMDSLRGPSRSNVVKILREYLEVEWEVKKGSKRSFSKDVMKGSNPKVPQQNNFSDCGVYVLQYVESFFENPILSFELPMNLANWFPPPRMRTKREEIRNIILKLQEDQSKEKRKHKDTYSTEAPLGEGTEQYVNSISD

SMILES | inhibition
c1ccc2[nH]c(-c3nc4ccccc4[nH]3)nc2c1 | 42.7% (inactive)
CCCOc1ccc(C(=O)NCCc2ccccc2)cc1 | 62% (active)
O=C(Nc1ccc2sc3ccccc3c(=O)c2c1)c1ccccc1Cl | 0% (inactive)
O=c1oc2ccccc2cc1-c1cn(-c2ccccc2)c(=S)[nH]1 | 47.9% (inactive)
O=C(Nc1nc2ccccc2s1)c1ccc2c(c1)OCO2 | 95.1% (active)
O=C(Nc1ccc2c(c1)CCC2)c1ccc(Br)s1 | 70.8% (active)
CCc1ccc2oc(-c3ccc(N)cc3)nc2c1 | 94.8% (active)
Cc1cccc(/C(N)=N/OC(=O)c2ccccc2Cl)c1 | 98.9% (active)
